# ChEMBL document CHEMBL2311431, “Synthesis and biological evaluation of some 5-arylidene-2-(1,3-thiazol-2-ylimino)-1,3-thiazolidin-4-ones as dual anti-inflammatory/antimicrobial agents” (Bioorg Med Chem, 2013)
# System: Bacillus cereus
# Test: Antibacterial activity against Bacillus cereus clinical isolate after 24 hr by microdilution test
# Format: functional
# Conditions: not given
# Procedure, shortened: (§1)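 Broth microdilution in LB medium, about 1.0×10^4 cfu per well; compounds from 1 mg/ml stocks in 5% DMSO. Incubated 24 h. MIC is the lowest concentration with no visible growth under a binocular microscope. Run in duplicate, repeated three times.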
row,Compound,MIC
1,O=C1N/C(=N\c2nccs2)S/C1=C\c1ccc(Cl)cc1Cl,28.1 µM
2,O=C1N/C(=N\c2nccs2)S/C1=C\c1cccc(Br)c1,25.6 µM

# System: Bacillus cereus
# Test: Bactericidal activity against Bacillus cereus clinical isolate after 72 hrs by serial subcultivation method
# Format: functional
# Conditions: not given
row,Compound,MBC
1,O=C1N/C(=N\c2nccs2)S/C1=C\c1ccc(Cl)cc1Cl,56.2 µM
2,O=C1N/C(=N\c2nccs2)S/C1=C\c1cccc(Br)c1,29.2 µM

# System: Penicillium ochrochloron
# Test: Fungicidal activity against Penicillium ochrochloron ATCC 9112 after 72 hrs by serial subcultivation method
# Format: functional
# Conditions: ATCC 9112, 72 h
row,Compound,MFC
1,O=C1N/C(=N\c2nccs2)S/C1=C\c1ccc(Cl)cc1Cl,56.2 µM
2,O=C1N/C(=N\c2nccs2)S/C1=C\c1cccc(Br)c1,22 µM

# System: Trichoderma viride
# Test: Antifungal activity against Trichoderma viride IAM 5061 after 72 hrs by serial dilution technique
# Format: functional
# Conditions: IAM 5061, 72 h
# Procedure, shortened: (§2)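 Serial dilution in malt broth; compounds from 1 mg/ml stocks in 5% DMSO; 72 h at 28 °C. MIC is the lowest concentration with no visible growth under a binocular microscope. Run in duplicate, repeated three times.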
row,Compound,MIC
1,O=C1N/C(=N\c2nccs2)S/C1=C\c1ccc(Cl)cc1Cl,28.1 µM
2,O=C1N/C(=N\c2nccs2)S/C1=C\c1cccc(Br)c1,18 µM

# Target: not listed separately
# Test: (§3) Inhibition of soybean lipoxygenase assessed as inhibition of sodium linolate conversion to 13-hydroperoxylinoleic acid after 4 mins by spectrophotometry
# Parameters: species or system Glycine max
# Conditions: read-out: IC50
row,Compound,IC50
1,O=C1N/C(=N\c2nccs2)S/C1=C\c1ccc(Cl)cc1Cl,122 µM
2,O=C1N/C(=N\c2nccs2)S/C1=C\c1cccc(Br)c1,> 150 µM

# System: Glycine max
# Test: as §3
# Conditions: not given
row,Compound,inhibition
1,O=C1N/C(=N\c2nccs2)S/C1=C\c1ccc(Cl)cc1Cl,54%
2,O=C1N/C(=N\c2nccs2)S/C1=C\c1cccc(Br)c1,34%

# System: Aspergillus flavus
# Test: Fungicidal activity against Aspergillus flavus ATCC 9643 after 72 hrs by serial subcultivation method
# Format: functional
# Conditions: ATCC 9643, 72 h
row,Compound,MFC
1,O=C1N/C(=N\c2nccs2)S/C1=C\c1ccc(Cl)cc1Cl,56.2 µM
2,O=C1N/C(=N\c2nccs2)S/C1=C\c1cccc(Br)c1,25.6 µM

# System: Escherichia coli
# Test: Bactericidal activity against Escherichia coli ATCC 35210 after 72 hrs by serial subcultivation method
# Format: functional
# Conditions: ATCC 35210, 72 h
row,Compound,MBC
1,O=C1N/C(=N\c2nccs2)S/C1=C\c1ccc(Cl)cc1Cl,56.2 µM
2,O=C1N/C(=N\c2nccs2)S/C1=C\c1cccc(Br)c1,25.6 µM

# System: Aspergillus niger
# Test: Fungicidal activity against Aspergillus niger ATCC 6275 after 72 hrs by serial subcultivation method
# Format: functional
# Conditions: ATCC 6275, 72 h
row,Compound,MFC
1,O=C1N/C(=N\c2nccs2)S/C1=C\c1ccc(Cl)cc1Cl,56.2 µM
2,O=C1N/C(=N\c2nccs2)S/C1=C\c1cccc(Br)c1,25.6 µM

# System: Aspergillus fumigatus
# Test: Fungicidal activity against Aspergillus fumigatus after 72 hrs by serial subcultivation method
# Format: functional
# Conditions: not given
row,Compound,MFC
1,O=C1N/C(=N\c2nccs2)S/C1=C\c1ccc(Cl)cc1Cl,56.2 µM
2,O=C1N/C(=N\c2nccs2)S/C1=C\c1cccc(Br)c1,25.6 µM

# System: Aspergillus flavus
# Test: Antifungal activity against Aspergillus flavus ATCC 9643 after 72 hrs by serial dilution technique
# Format: functional
# Conditions: ATCC 9643, 72 h
# Procedure, shortened: as §2
row,Compound,MIC
1,O=C1N/C(=N\c2nccs2)S/C1=C\c1ccc(Cl)cc1Cl,42.1 µM
2,O=C1N/C(=N\c2nccs2)S/C1=C\c1cccc(Br)c1,22 µM

# System: Trichoderma viride
# Test: Fungicidal activity against Trichoderma viride IAM 5061 after 72 hrs by serial subcultivation method
# Format: functional
# Conditions: IAM 5061, 72 h
row,Compound,MFC
1,O=C1N/C(=N\c2nccs2)S/C1=C\c1ccc(Cl)cc1Cl,42.1 µM
2,O=C1N/C(=N\c2nccs2)S/C1=C\c1cccc(Br)c1,22 µM

# System: Listeria monocytogenes
# Test: Antibacterial activity against Listeria monocytogenes NCTC 7973 after 24 hr by microdilution test
# Format: functional
# Conditions: NCTC 7973, 24 h
# Procedure, shortened: as §1
row,Compound,MIC
1,O=C1N/C(=N\c2nccs2)S/C1=C\c1ccc(Cl)cc1Cl,70.2 µM
2,O=C1N/C(=N\c2nccs2)S/C1=C\c1cccc(Br)c1,14.4 µM

# System: Talaromyces funiculosus
# Test: Fungicidal activity against Penicillium funiculosum ATCC 36839 after 72 hrs by serial subcultivation method
# Format: functional
# Conditions: ATCC 36839, 72 h
row,Compound,MFC
1,O=C1N/C(=N\c2nccs2)S/C1=C\c1ccc(Cl)cc1Cl,56.2 µM
2,O=C1N/C(=N\c2nccs2)S/C1=C\c1cccc(Br)c1,22 µM

# System: Penicillium ochrochloron
# Test: Antifungal activity against Penicillium ochrochloron ATCC 9112 after 72 hrs by serial dilution technique
# Format: functional
# Conditions: ATCC 9112, 72 h
# Procedure, shortened: as §2
row,Compound,MIC
1,O=C1N/C(=N\c2nccs2)S/C1=C\c1ccc(Cl)cc1Cl,42.1 µM
2,O=C1N/C(=N\c2nccs2)S/C1=C\c1cccc(Br)c1,18 µM

# Target: T1, Prostaglandin G/H synthase 1 (Ovis aries, UniProt P05979)
# T1 sequence (P05979 whole entry): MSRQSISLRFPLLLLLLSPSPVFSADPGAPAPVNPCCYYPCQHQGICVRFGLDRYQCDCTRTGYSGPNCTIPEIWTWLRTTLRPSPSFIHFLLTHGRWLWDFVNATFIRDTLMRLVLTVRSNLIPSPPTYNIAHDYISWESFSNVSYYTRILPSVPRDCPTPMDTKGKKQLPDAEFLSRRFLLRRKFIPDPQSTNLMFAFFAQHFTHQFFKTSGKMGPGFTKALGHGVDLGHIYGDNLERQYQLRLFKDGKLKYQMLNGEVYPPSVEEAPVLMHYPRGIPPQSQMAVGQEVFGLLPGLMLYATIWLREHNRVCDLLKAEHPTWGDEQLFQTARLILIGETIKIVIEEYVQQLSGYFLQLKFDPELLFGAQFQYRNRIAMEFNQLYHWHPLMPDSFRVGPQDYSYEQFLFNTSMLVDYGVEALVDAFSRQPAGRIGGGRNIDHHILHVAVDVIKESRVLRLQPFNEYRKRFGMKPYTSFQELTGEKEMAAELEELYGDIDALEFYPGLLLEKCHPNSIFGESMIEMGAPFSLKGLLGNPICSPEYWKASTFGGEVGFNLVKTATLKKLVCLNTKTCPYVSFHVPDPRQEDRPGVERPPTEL
# Test: (§4) Inhibition of ovine COX1 assessed as inhibition of PGF2a production by enzyme immunoassay
# Conditions: not given
# Procedure, shortened: (§5)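 Ovine COX-1 from a commercial screening kit, tested with 0.1 µM arachidonic acid, which is below the saturating level. COX-derived PGH2 is reduced by SnCl2 to PGF2a, quantified by enzyme immunoassay with a broad prostaglandin antibody. At least triplicate.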
row,Compound,IC50
1,O=C1N/C(=N\c2nccs2)S/C1=C\c1ccc(Cl)cc1Cl,32 µM

# Target: T2, Prostaglandin G/H synthase 1 (Ovis aries) (UniProt P05979)
# T2 sequence (whole entry): T1 sequence (P05979 whole entry)
# Test: as §4
# Parameters: concentration or dose not given beside the values
# Conditions: concentration not given here
# Procedure, shortened: as §5
row,Compound,inhibition
1,O=C1N/C(=N\c2nccs2)S/C1=C\c1ccc(Cl)cc1Cl,98%
2,O=C1N/C(=N\c2nccs2)S/C1=C\c1cccc(Br)c1,2%

# System: Staphylococcus aureus
# Test: Antibacterial activity against Staphylococcus aureus ATCC 6538 after 24 hr by microdilution test
# Format: functional
# Conditions: ATCC 6538, 24 h
# Procedure, shortened: as §1
row,Compound,MIC
1,O=C1N/C(=N\c2nccs2)S/C1=C\c1ccc(Cl)cc1Cl,56.2 µM
2,O=C1N/C(=N\c2nccs2)S/C1=C\c1cccc(Br)c1,7.3 µM

# System: Talaromyces funiculosus
# Test: Antifungal activity against Penicillium funiculosum ATCC 36839 after 72 hrs by serial dilution technique
# Format: functional
# Conditions: ATCC 36839, 72 h
# Procedure, shortened: as §2
row,Compound,MIC
1,O=C1N/C(=N\c2nccs2)S/C1=C\c1ccc(Cl)cc1Cl,28.1 µM
2,O=C1N/C(=N\c2nccs2)S/C1=C\c1cccc(Br)c1,18 µM

# System: Listeria monocytogenes
# Test: Bactericidal activity against Listeria monocytogenes NCTC 7973 after 72 hrs by serial subcultivation method
# Format: functional
# Conditions: NCTC 7973, 72 h
row,Compound,MBC
1,O=C1N/C(=N\c2nccs2)S/C1=C\c1ccc(Cl)cc1Cl,84.2 µM
2,O=C1N/C(=N\c2nccs2)S/C1=C\c1cccc(Br)c1,18.3 µM

# System: Mus musculus
# Test: Acute toxicity in AKR mouse up to 0.5 mmol/kg, ip
# Format: organism-based
# Conditions: in vivo
row,Compound,Activity
1,O=C1N/C(=N\c2nccs2)S/C1=C\c1ccc(Cl)cc1Cl,Non-toxic
2,O=C1N/C(=N\c2nccs2)S/C1=C\c1cccc(Br)c1,Non-toxic

# System: Escherichia coli
# Test: Antibacterial activity against Escherichia coli ATCC 35210 after 24 hr by microdilution test
# Format: functional
# Conditions: ATCC 35210, 24 h
# Procedure, shortened: as §1
row,Compound,MIC
1,O=C1N/C(=N\c2nccs2)S/C1=C\c1ccc(Cl)cc1Cl,21.1 µM
2,O=C1N/C(=N\c2nccs2)S/C1=C\c1cccc(Br)c1,14.6 µM

# System: Aspergillus niger
# Test: Antifungal activity against Aspergillus niger ATCC 6275 after 72 hrs by serial dilution technique
# Format: functional
# Conditions: ATCC 6275, 72 h
# Procedure, shortened: as §2
row,Compound,MIC
1,O=C1N/C(=N\c2nccs2)S/C1=C\c1ccc(Cl)cc1Cl,42.1 µM
2,O=C1N/C(=N\c2nccs2)S/C1=C\c1cccc(Br)c1,18 µM

# System: Aspergillus fumigatus
# Test: Antifungal activity against Aspergillus fumigatus after 72 hrs by serial dilution technique
# Format: functional
# Conditions: not given
# Procedure, shortened: as §2
row,Compound,MIC
1,O=C1N/C(=N\c2nccs2)S/C1=C\c1ccc(Cl)cc1Cl,42.1 µM
2,O=C1N/C(=N\c2nccs2)S/C1=C\c1cccc(Br)c1,18 µM

# System: Micrococcus flavus
# Test: Antibacterial activity against Micrococcus flavus ATCC 10240 after 24 hr by microdilution test
# Format: functional
# Conditions: ATCC 10240, 24 h
# Procedure, shortened: as §1
row,Compound,MIC
1,O=C1N/C(=N\c2nccs2)S/C1=C\c1ccc(Cl)cc1Cl,84.2 µM
2,O=C1N/C(=N\c2nccs2)S/C1=C\c1cccc(Br)c1,18.3 µM

# System: Staphylococcus aureus
# Test: Bactericidal activity against Staphylococcus aureus ATCC 6538 after 72 hrs by serial subcultivation method
# Format: functional
# Conditions: ATCC 6538, 72 h
row,Compound,MBC
1,O=C1N/C(=N\c2nccs2)S/C1=C\c1ccc(Cl)cc1Cl,70.2 µM
2,O=C1N/C(=N\c2nccs2)S/C1=C\c1cccc(Br)c1,14.4 µM

# System: Pseudomonas aeruginosa
# Test: Bactericidal activity against Pseudomonas aeruginosa ATCC 27853 after 72 hrs by serial subcultivation method
# Format: functional
# Conditions: ATCC 27853, 72 h
row,Compound,MBC
1,O=C1N/C(=N\c2nccs2)S/C1=C\c1ccc(Cl)cc1Cl,70.2 µM
2,O=C1N/C(=N\c2nccs2)S/C1=C\c1cccc(Br)c1,25.6 µM

# System: Micrococcus flavus
# Test: Bactericidal activity against Micrococcus flavus ATCC 10240 after 72 hrs by serial subcultivation method
# Format: functional
# Conditions: ATCC 10240, 72 h
row,Compound,MBC
1,O=C1N/C(=N\c2nccs2)S/C1=C\c1ccc(Cl)cc1Cl,98.2 µM
2,O=C1N/C(=N\c2nccs2)S/C1=C\c1cccc(Br)c1,25.6 µM

# System: Pseudomonas aeruginosa
# Test: Antibacterial activity against Pseudomonas aeruginosa ATCC 27853 after 24 hr by microdilution test
# Format: functional
# Conditions: ATCC 27853, 24 h
# Procedure, shortened: as §1
row,Compound,MIC
1,O=C1N/C(=N\c2nccs2)S/C1=C\c1ccc(Cl)cc1Cl,28.1 µM
2,O=C1N/C(=N\c2nccs2)S/C1=C\c1cccc(Br)c1,14.6 µM

# System: Mus musculus
# Test: Antiinflammatory activity in AKR mouse assessed as inhibition of carrageenan-induced paw edema at 0.01 mmol/kg, ip measured after 3.5 hrs of carrageenan-challenge
# Format: functional
# Conditions: not given
# Procedure, shortened: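 AKR mice of both sexes (pregnant females excluded), 6-10 per group, fasted during the experiment. Edema induced by intradermal 0.05 mL of 2% carrageenin into the right hind paw. Compound given at 0.01 mmol/kg ip, suspended in water with Tween-80, at the same time as carrageenin.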
row,Compound,inhibition in vivo at 10 µmol/kg
1,O=C1N/C(=N\c2nccs2)S/C1=C\c1ccc(Cl)cc1Cl,9.9%
2,O=C1N/C(=N\c2nccs2)S/C1=C\c1cccc(Br)c1,42.7%
